# Active and inactive are the calls of the source. The rule behind the calls is not given here.
# Legend:
# [1] = organism: Cavia porcellus; assay: Compound was evaluated for antihistaminic activity against isolated guinea pig ileum.; assay type: functional
# Summary of the method: (§1)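 Isolated guinea pig ileum segment (about 2 cm) in an organ bath of Krebs buffer at 37 °C, bubbled with 95% O2–5% CO2. Three cumulative histamine dose-response curves were run first, starting at 10 nM. After washing, the strip was exposed to compound for 30 min and the curve repeated. KB was derived by Cheng–Prusoff. Means ± SD of ≥3 independent experiments.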
# [2] = organism: Cavia porcellus; assay: Compound was evaluated for inhibition of contraction in guinea pig ileum induced by leukotriene D4 (LTD4).; assay type: functional, organism-based
# Summary of the method: (§2)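 Isolated guinea pig ileum strip in Krebs buffer at 37 °C, continuously bubbled with 95% O2–5% CO2. After washing, the strip was pre-incubated with compound for 30 min before LTD4 challenge. Contraction was induced by LTD4 at 10 nM. The value reported is the antagonist concentration giving 50% of maximal inhibition. Means ± SD of ≥3 independent experiments.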
# [3] = organism: Cavia porcellus; assay: Compound was evaluated for inhibition of [3H]LTD4 binding in guinea pig lung membrane fragments.
# [4] = target: T1, Cysteinyl leukotriene receptor 1 (Cavia porcellus, UniProt Q2NNR5); assay: Dissociation constant was determined against Cysteinyl leukotriene D4 receptor of guinea pig lung membranes using radioligand binding assays.; assay type: tissue-based
# T1 sequence (Q2NNR5 whole entry): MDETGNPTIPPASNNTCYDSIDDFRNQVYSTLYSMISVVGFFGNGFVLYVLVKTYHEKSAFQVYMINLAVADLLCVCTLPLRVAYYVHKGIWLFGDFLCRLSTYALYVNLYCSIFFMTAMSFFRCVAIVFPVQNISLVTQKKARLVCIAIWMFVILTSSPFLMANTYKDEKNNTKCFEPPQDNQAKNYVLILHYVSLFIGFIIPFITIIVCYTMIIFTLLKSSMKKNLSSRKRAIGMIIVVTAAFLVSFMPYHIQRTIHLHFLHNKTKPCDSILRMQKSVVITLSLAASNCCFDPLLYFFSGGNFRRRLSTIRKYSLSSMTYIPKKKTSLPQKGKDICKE
# [5] = target: T2, Histamine H1 receptor (Cavia porcellus, UniProt P31389); assay: dissociation constant was determined against H1 receptor of guinea pig lung membranes using radioligand binding assays.; assay type: tissue-based
# Summary of the method: (§3)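 Guinea pig lung membranes were incubated with 0.5 nM [3H]mepyramine and compound at 37 °C in 50 mM Na-K phosphate, pH 7.5. Nonspecific binding was defined with (-)-dimethindene. The reaction was stopped with ice-cold buffer, then filtered on GF/C and counted by scintillation. Radioligand KD was 3.30 nM. KB by Cheng–Prusoff; means of two independent assays in triplicate.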
# [6] = organism: Cavia porcellus; assay: Compound was evaluated for antihistaminic activity against isolated guinea pig ileum; Not active; assay type: functional; summary of the method: as §1
# [7] = target: T2, Histamine H1 receptor; assay: Dissociation constant was determined against H1 receptor of guinea pig lung membranes using radioligand binding assays.; assay type: tissue-based
# Summary of the method: as §3, with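 “scintillation.” for “scintillation. Radioligand KD was 3.30 nM.”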
# [8] = organism: Cavia porcellus; assay: Compound was evaluated for inhibition of contraction in guinea pig ileum induced by leukotriene D4 (LTD4); Not active; assay type: functional, organism-based; summary of the method: as §2
# T2 sequence (P31389 whole entry): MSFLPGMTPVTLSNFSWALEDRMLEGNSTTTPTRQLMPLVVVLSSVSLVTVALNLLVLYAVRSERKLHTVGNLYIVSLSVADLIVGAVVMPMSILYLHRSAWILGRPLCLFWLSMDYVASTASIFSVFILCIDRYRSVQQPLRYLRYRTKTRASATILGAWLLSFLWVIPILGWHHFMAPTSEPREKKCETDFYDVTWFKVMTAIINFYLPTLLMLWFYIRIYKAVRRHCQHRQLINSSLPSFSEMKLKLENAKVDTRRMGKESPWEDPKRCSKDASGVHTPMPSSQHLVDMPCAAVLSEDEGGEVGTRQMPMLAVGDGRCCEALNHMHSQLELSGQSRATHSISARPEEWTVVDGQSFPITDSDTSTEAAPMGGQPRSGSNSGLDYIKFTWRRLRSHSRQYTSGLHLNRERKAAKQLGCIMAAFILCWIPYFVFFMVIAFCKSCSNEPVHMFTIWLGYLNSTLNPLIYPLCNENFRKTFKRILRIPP
IC50 [2] [nM],Compound,"Kb ([1]; Cavia porcellus, Ileum) [nM]",further results
56700,O=c1cc(C2N=NN=N2)oc2cc(OCCCN3CCC(C(O)(c4ccccc4)c4ccccc4)CC3)ccc12,1.7,–
–,Cc1ccc(C(OC2CCN(CCCOc3ccc4c(=O)cc(C(=O)O)oc4c3)CC2)c2ccccc2)cc1 (stereo in doubt; 1i),–,Kb [1]: 12.3 nM; IC50 [3]: 16600 nM
190,O=c1cc(C2N=NN=N2)oc2cc(OCCCN3CCC(=C(c4ccccc4)c4ccccc4)CC3)ccc12,3.63,Kd [4]: 2340 nM; Kd [5]: 5.89 nM
–,Cc1ccc(C(OC2CCN(CCCOc3ccc4c(=O)cc(C(=O)O)oc4c3)CC2)c2ccccc2)cc1 (stereo in doubt; 1j),–,Kb [1]: 2.24 nM; IC50 [3]: 212000 nM
120,CCCc1c(OCC(O)COc2ccc3c(=O)cc(C(=O)O)oc3c2CCC)ccc(C(C)=O)c1O (stereo unspecified) [FPL-55712],–,Kb [6]: inactive
650,O=C(O)c1cc(=O)c2cc(OCCCN3CCC(=C(c4ccccc4)c4ccccc4)CC3)ccc2o1,5.75,Kd [4]: 4270 nM; Kd [7]: 5.98 nM
–,CC(C)(C)c1ccc(C(O)CCCN2CCC(C(O)(c3ccccc3)c3ccccc3)CC2)cc1 (stereo unspecified) [TERFENADINE],–,IC50 [8]: Not Active
20400,O=C(O)c1cc(=O)c2ccc(OCCCN3CCC(=C(c4ccccc4)c4ccccc4)CC3)cc2o1,16.2,–
18300,O=C(O)c1cc(=O)c2ccc(OCCCCCN3CCC(OC(c4ccccc4)c4ccccc4)CC3)cc2o1,17,–
48200,O=C(O)c1cc(=O)c2ccc(OCCCCCCN3CCC(OC(c4ccccc4)c4ccccc4)CC3)cc2o1,5.13,–
22800,O=C(O)c1cc(=O)c2ccc(OCCCN3CCC(C(O)(c4ccccc4)c4ccccc4)CC3)cc2o1,5.25,–
1450,O=C(O)c1cc(=O)c2ccc(OCCCN3CCC(OC(c4ccccc4)c4ccccc4)CC3)cc2o1,9.12,–
> 100000,O=C(O)c1cc(=O)c2cc(OCCCN3CCC(C(O)(c4ccccc4)c4ccccc4)CC3)ccc2o1,3.8,–
9890,O=C(O)c1cc(=O)c2ccc(OCCCCN3CCC(OC(c4ccccc4)c4ccccc4)CC3)cc2o1,7.08,–
